Results: ChEMBL document CHEMBL1649392, “Synthesis of substituted 3-amino-N-phenyl-1H-indazole-1-carboxamides endowed with antiproliferative activity” (Eur J Med Chem, 2011)

Experiments:
Format in all cases: functional
SF-539 = assay: Antiproliferative activity against human SF539 cells after 48 hrs by sulforhodamine B assay; conditions: SF-539, 48 h
How it was run: (§1)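 NCI 60-cell-line panel covering nine cancer types (leukemia, non-small cell lung, colon, CNS, melanoma, ovarian, renal, prostate, breast). Compounds were first tested at a single dose, then in a five-dose screen (series starting 0.01, 0.1 …) if they met NCI threshold criteria. Reported per line: GI50 (molar concentration inhibiting 50% net growth), TGI (total growth inhibition) and LC50 (50% net cell death).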

MCF7 = assay: Antiproliferative activity against human MCF7 cells after 48 hrs by sulforhodamine B assay; conditions: MCF7, 48 h; how it was run: as §1
UACC-62 = assay: Antiproliferative activity against human UACC62 cells after 48 hrs by sulforhodamine B assay; conditions: UACC-62, 48 h
How it was run: (§2)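 NCI 60-cell-line panel screen: single dose 10 µM first, then 5-dose testing (0.01, 0.1, … molar series). For each line, GI50 is the molar concentration giving 50% inhibition of net cell growth, TGI gives total inhibition of net growth, and LC50 gives 50% net cell death. Method follows the NCI DTP protocol.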

TK-10 = assay: Antiproliferative activity against human TK10 cells after 48 hrs by sulforhodamine B assay; conditions: TK-10, 48 h; how it was run: as §2
BT-549 = assay: Antiproliferative activity against human BT549 cells after 48 hrs by sulforhodamine B assay; conditions: BT-549, 48 h; how it was run: as §1
IGROV-1 = assay: Antiproliferative activity against human IGROV1 cells after 48 hrs by sulforhodamine B assay; conditions: IGROV-1, 48 h; how it was run: as §1
HL-60(TB) = assay: Antiproliferative activity against human HL-60(TB) cells after 48 hrs by sulforhodamine B assay; conditions: HL-60, 48 h
How it was run: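 Tested by the National Cancer Institute in its full tumour cell panel covering nine cancer types, including leukemia. Compounds were first screened at a single dose. Those passing the preset inhibition threshold then went to a 5-dose screen. GI50 is the molar concentration giving 50% inhibition of net cell growth; TGI and LC50 were also derived.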

HOP-62 = assay: Antiproliferative activity against human HOP62 cells after 48 hrs by sulforhodamine B assay; conditions: HOP-62, 48 h; how it was run: as §1
[1] = Antiproliferative activity against human Hs 578T cells after 48 hrs by sulforhodamine B assay; how it was run: as §1
SK-MEL-28 = assay: Antiproliferative activity against human SK-MEL-28 cells after 48 hrs by sulforhodamine B assay; conditions: SK-MEL-28, 48 h; how it was run: as §1
SK-MEL-5 = assay: Antiproliferative activity against human SK-MEL-5 cells after 48 hrs by sulforhodamine B assay; conditions: SK-MEL-5, 48 h; how it was run: as §1
NCI/ADR-RES = assay: Antiproliferative activity against human NCI/ADR-RES cells after 48 hrs by sulforhodamine B assay; how it was run: as §1
A549 = assay: Antiproliferative activity against human A549 cells after 48 hrs by sulforhodamine B assay; conditions: A549, 48 h; how it was run: as §1
T47D = assay: Antiproliferative activity against human T47D cells after 48 hrs by sulforhodamine B assay; how it was run: as §2
NCI-H460 = assay: Antiproliferative activity against human NCI-H460 cells after 48 hrs by sulforhodamine B assay; conditions: NCI-H460, 48 h; how it was run: as §1
MDA-MB-435 = assay: Antiproliferative activity against human MDA-MB-435 cells after 48 hrs by sulforhodamine B assay; conditions: MDA-MB-435, 48 h; how it was run: as §1
MDA-MB-231 = assay: Antiproliferative activity against human MDA-MB-231 cells after 48 hrs by sulforhodamine B assay; conditions: MDA-MB-231, 48 h; how it was run: as §1
EKVX = assay: Antiproliferative activity against human EKVX cells after 48 hrs by sulforhodamine B assay; how it was run: as §1
HT-29 = assay: Antiproliferative activity against human HT-29 cells after 48 hrs by sulforhodamine B assay; conditions: HT-29, 48 h; how it was run: as §1
786-0 = assay: Antiproliferative activity against human 786-0 cells after 48 hrs by sulforhodamine B assay; conditions: 786-0, 48 h; how it was run: as §1
SW-620 = assay: Antiproliferative activity against human SW620 cells after 48 hrs by sulforhodamine B assay; conditions: SW-620, 48 h; how it was run: as §2
SF-295 = assay: Antiproliferative activity against human SF295 cells after 48 hrs by sulforhodamine B assay; conditions: SF-295, 48 h; how it was run: as §1
CCRF-CEM = assay: Antiproliferative activity against human CCRF-CEM cells after 48 hrs by sulforhodamine B assay; how it was run: as §1
U-251 = assay: Antiproliferative activity against human U251 cells after 48 hrs by sulforhodamine B assay; conditions: U-251, 48 h; how it was run: as §2
PC-3 = assay: Antiproliferative activity against human PC3 cells after 48 hrs by sulforhodamine B assay; conditions: PC-3, 48 h; how it was run: as §1
LOX IMVI = assay: Antiproliferative activity against human LOXIMVI cells after 48 hrs by sulforhodamine B assay; how it was run: as §1
DU-145 = assay: Antiproliferative activity against human DU145 cells after 48 hrs by sulforhodamine B assay; conditions: DU-145, 48 h; how it was run: as §1
[2] = read-out: LC50 (the source's name)

SMILES: Nc1ccc2c(c1)c(N)nn2C(=O)Nc1ccc(Cc2ccccc2)cc1
- GI50 (SF-539): 8.7 µM
- TGI (SF-539): 22.1 µM
- CC50 (SF-539; [2]): 51.8 µM
- GI50 (MCF7): 6.92 µM
- TGI (MCF7): 26.5 µM
- CC50 (MCF7; [2]): 85.4 µM
- GI50 (UACC-62): 2.9 µM
- TGI (UACC-62): 12.6 µM
- CC50 (UACC-62; [2]): 39.3 µM
- GI50 (TK-10): 19.4 µM
- TGI (TK-10): 46 µM
- CC50 (TK-10; [2]): > 100 µM
- GI50 (BT-549): 14.6 µM
- TGI (BT-549): 33.5 µM
- CC50 (BT-549; [2]): 76.7 µM
- GI50 (IGROV-1): 16.4 µM
- TGI (IGROV-1): 54.1 µM
- CC50 (IGROV-1; [2]): > 100 µM
- GI50 (HL-60(TB)): 3.46 µM
- TGI (HL-60(TB)): 17.2 µM
- CC50 (HL-60(TB); [2]): 72.2 µM
- GI50 (HOP-62): 11.2 µM
- LC50 (concentration causing 50% net cell death) (HOP-62): 65.3 µM
- TGI (HOP-62): 27 µM
- GI50 [1]: 17.3 µM
- TGI [1]: 43 µM
- CC50 [1, 2]: > 100 µM
- GI50 (SK-MEL-28): 13.7 µM
- TGI (SK-MEL-28): 27.8 µM
- CC50 (SK-MEL-28; [2]): 56.2 µM
- GI50 (SK-MEL-5): 6.52 µM
- TGI (SK-MEL-5): 19.8 µM
- CC50 (SK-MEL-5; [2]): 46.4 µM
- GI50 (NCI/ADR-RES): 17.4 µM
- TGI (NCI/ADR-RES): 75.1 µM
- CC50 (NCI/ADR-RES; [2]): > 100 µM
- GI50 (A549): 6.58 µM
- TGI (A549): 57.1 µM
- CC50 (A549; [2]): > 100 µM
- GI50 (T47D): 5.8 µM
- LC50 (concentration giving 50% net cell death) (T47D): 66 µM
- TGI (T47D): 22.8 µM
- GI50 (NCI-H460): 4.64 µM
- TGI (NCI-H460): 23.8 µM
- CC50 (NCI-H460; [2]): > 100 µM
- GI50 (MDA-MB-435): 7.36 µM
- TGI (MDA-MB-435): 23.8 µM
- CC50 (MDA-MB-435; [2]): 65.5 µM
- GI50 (MDA-MB-231): 7.74 µM
- TGI (MDA-MB-231): 22.7 µM
- CC50 (MDA-MB-231; [2]): 54.3 µM
- GI50 (EKVX): 14 µM
- TGI (EKVX): 36.7 µM
- CC50 (EKVX; [2]): 96.1 µM
- GI50 (HT-29): 4.51 µM
- LC50 (concentration giving 50% net cell death) (HT-29): 46 µM
- TGI (HT-29): 17.2 µM
- GI50 (786-0): 12.4 µM
- TGI (786-0): 25.9 µM
- CC50 (786-0; [2]): 54.3 µM
- GI50 (SW-620): 4.48 µM
- TGI (SW-620): 18.7 µM
- CC50 (SW-620; [2]): 58.5 µM
- GI50 (SF-295): 3.96 µM
- LC50 (SF-295): 45.4 µM
- TGI (SF-295): 15.1 µM
- GI50 (CCRF-CEM): 2.07 µM
- LC50 (concentration causing 50% net cell death) (CCRF-CEM): > 100 µM
- TGI (CCRF-CEM): 18.8 µM
- GI50 (U-251): 6.53 µM
- LC50 (concentration giving 50% net cell death) (U-251): 52 µM
- TGI (U-251): 20.9 µM
- GI50 (PC-3): 4.33 µM
- TGI (PC-3): 24 µM
- CC50 (PC-3; [2]): 87 µM
- GI50 (LOX IMVI): 3.38 µM
- LC50 (concentration causing 50% net cell death) (LOX IMVI): 46.7 µM
- TGI (LOX IMVI): 16 µM
- GI50 (DU-145): 10.9 µM
- TGI (DU-145): 24 µM
- CC50 (DU-145; [2]): 52.6 µM
